The source of these data is ChEMBL document CHEMBL4613245, “Arenicolins: C-Glycosylated Depsides from Penicillium arenicola” (J Nat Prod, 2020).

One assay relates to Candida albicans. The assay can be described thus: Antifungal activity against Candida albicans ATCC 10231 at 100 ug/ml measured at 24 hrs by agar well diffusion method.
The subject of another assay is Staphylococcus aureus. The assay can be described thus: Antibacterial activity against Staphylococcus aureus ATCC 43300 at 100 ug/ml incubated for 24 to 48 hrs. Type of assay: functional, organism-based. A digest of the protocol:
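Agar well diffusion: sample dissolved in DMSO at 0.1 mg/mL, 10 μL applied to a 4 mm well cut in YM agar seeded with an overnight S. aureus ATCC 43300 culture; plates held at 37 °C and read for inhibition zones after 24–48 h.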

Assay [1] has as its system HCT-116. The assay can be described thus: Cytotoxicity against human HCT116 cells up to 30 uM after 48 hrs by CellTiter-Glo assay. Type of assay: functional, cell-based. A digest of the protocol:
(§1)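 Cells plated at 2000/well and preincubated 2 h, then exposed for 48 h to serial dilutions from 0.3 to 30.0 μM. Controls were 5-FU (positive) and fresh medium (negative). Each concentration ran in triplicate, and viability was read by CellTiter-Glo luminescence per the kit protocol.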
(In general: ATP-based viability assays read luminescence as a measure of living cells.)

For assay [2], the system named is IMR-32. The assay can be described thus: Cytotoxicity against human IMR32 cells up to 30 uM after 48 hrs by CellTiter-Glo assay. Format: functional, cell-based. A digest of the protocol:
as §1

The next assay deals with Cryptococcus neoformans. The assay can be described thus: Antifungal activity against Cryptococcus neoformans H99 at 100 ug/ml measured at 48 hrs by agar well diffusion method. As to conditions: var grubii H99. On the technique in general: A growth-free zone around the sample is the usual read-out of agar diffusion tests.
Assay [3] relates to BT-474. The assay can be described thus: Cytotoxicity against human BT474 cells up to 30 uM after 48 hrs by CellTiter-Glo assay. Type of assay: functional, cell-based. A digest of the protocol: as §1
Assay [4] relates to IMR-32. The assay can be described thus: Cytotoxicity against human IMR32 cells after 48 hrs by CellTiter-Glo assay. The note with it: for pIC50: IMR-32, 48 h. Format: functional, cell-based. A digest of the protocol:
as §1

In assay [5] the test system is HCT-116. The assay can be described thus: Cytotoxicity against human HCT116 cells after 48 hrs by CellTiter-Glo assay. Format: functional, cell-based. As to conditions: for pIC50: HCT-116, 48 h. A digest of the protocol: as §1
Assay [6] concerns BT-474. The assay can be described thus: Cytotoxicity against human BT474 cells after 48 hrs by CellTiter-Glo assay. Type of assay: functional, cell-based. A digest of the protocol: as §1

The structures appear in SMILES notation. pIC50: −log10 of the molar value. Calls of active or inactive are those of the source. The calls are words filed in the database; no cut-off is given here.

With `CCCCCCCc1cc(OC(=O)c2c(CCCCCCC)cc(O)c([C@@H]3O[C@H](CO)[C@@H](O)[C@H](O)[C@H]3O)c2O)cc(O)c1C(=O)O`, the result in the assay on Candida albicans, in the assay with Staphylococcus aureus, in the assay on HCT-116 [1], in the assay on IMR-32 [2], in the assay with Cryptococcus neoformans and in the assay with BT-474 [3] was inactive.
Take `O=c1[nH]cc(F)c(=O)[nH]1` [FLUOROURACIL]: the pIC50 – broadly, the IC50 on a negative log10 scale, so that one unit is a factor of ten – with IMR-32 [4] is 5.24; in the assay on HCT-116 [5], 5.19.
For the compound `CCCCCCCc1cc(OC(=O)c2c(CCCCCCC)cc(O)c([C@@H]3O[C@H](CO)[C@@H](O)[C@H](O)[C@H]3O)c2O)cc(O)c1C(=O)O[C@@H]1C(=O)C(CO)=C[C@@H](O)[C@H]1O`, the result in the assay with Candida albicans, with Staphylococcus aureus and in the assay with Cryptococcus neoformans was inactive. In addition, the Activity result in the assay with IMR-32 [4], in the assay on HCT-116 [5] and in the assay with BT-474 [6] was “Dose-dependent effect” each time. Further, the pIC50 with IMR-32 [4] is 5.22; in the assay with HCT-116 [5], 5.14; in the assay with BT-474 [6] (BT-474, 48 h), 5.01.
